From ChEMBL document CHEMBL4024769, “Synthesis and Investigation of Photophysical and Biological Properties of Novel S-Containing Bacteriopurpurinimides” (J Med Chem, 2017) come the findings set out here.

Data set [1] can be described thus: Phototoxicity against mouse S37 cells implanted in F1 mouse assessed as tumor growth inhibition at 5 mg/kg, iv preincubated for 15 mins with subsequent 150 J/cm2 irradiation measured on day 20 post irradiation relative to control. The data set is classed as functional. Particulars: S37, light or radiation study, read-out: TGI. In a few lines:
(§1)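 S37 sarcoma mice treated on day 7 of tumor growth with compound iv; tumors 140–160 mm3 beforehand, droperidol 0.25 mg ip as anesthetic. LED irradiation at 800 ± 21 nm, 100 mW/cm2, 150 J/cm2, given 15 or 30 min after dosing. Controls got iv 0.9% NaCl. Volume = d1×d2×d3×0.52; TGI = […]×100%.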

Data set [2] can be described thus: Phototoxicity against mouse S37 cells implanted in F1 mouse assessed as tumor growth inhibition at 2.5 mg/kg, iv preincubated for 15 mins with subsequent 150 J/cm2 irradiation measured on day 11 post irradiation relative to control. The format is functional. Particulars: S37, light or radiation study, read-out: TGI. In a few lines: as §1
A short description of data set [3]: Drug uptake in skin tumor of F1 mouse implanted with mouse S37 cells assessed as normalized fluorescence at 2.5 mg/kg, iv measured after 15 mins post injection in presence of He-Ne laser radiation by local fluorescence spectroscopic analysis. The format is ADME, organism-based. Particulars: in vivo, 0.25 h. In a few lines: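 S37 sarcoma-bearing immunocompetent F1 mice (18−22 g) given PS 2.5 mg/kg iv. Animals sacrificed at 0.25, 0.5, 2, 4 and 24 h, with three animals per time point. Skin, tumor and organ samples were read ex vivo by contact local fluorescence spectroscopy under He−Ne 632.8 nm excitation. Integrated 640−900 nm emission was normalized to the backscattered laser signal to give FN.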

The test system of data set [4] is Sarcoma M1. Briefly: Phototoxicity against rat Sarcoma M1 cells implanted in rat assessed as coagulative tumor necrosis at 2.5 mg/kg, ip administered as single dose on day 11 post inoculation followed by 300 J/cm2 irradiation after 2.5 to 3 hrs measured on day 2 post photodynamic therapy by hematoxylin and eosin staining based assay. The format is functional, organism-based.

Data set [5] in a line: Phototoxicity against rat Sarcoma M1 cells implanted in rat assessed as mitotic index at 2.5 mg/kg, ip administered as single dose on day 11 after inoculation followed by 300 J/cm2 irradiation after 2.5 to 3 hrs measured on day 12 post photodynamic therapy (reference value: 1.9 +/- 0.2%). The format is functional. In a few lines:
(§2)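 Rats with M1 sarcoma implanted subcutaneously in the left thigh were randomized on day 10, 25 per group. Single ip dose of 2.5 mg/kg on day 11; laser irradiation 2.5–3 h later at 810 nm, 0.51 W/cm2, 300 J/cm2, 10 min over a 1.5 cm field. Five rats sampled per time point for H&E histology, PCNA immunohistochemistry (1:200) and tumor volume. Untreated controls; Student's test, p < 0.05.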

Data set [6] can be described thus: Drug uptake in kidney tumor of F1 mouse implanted with mouse S37 cells assessed as normalized fluorescence at 2.5 mg/kg, iv measured after 24 hrs post injection in presence of He-Ne laser radiation by local fluorescence spectroscopic analysis. The format is ADME, organism-based. As to conditions: in vivo. In a few lines: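 Single iv dose of 2.5 mg/kg given to F1 mice bearing S37 sarcoma. Skin, muscle, liver, kidney, spleen and tumor taken from three animals each at 0.25, 0.5, 2, 4 and 24 h and read ex vivo by contact local fluorescence spectroscopy. He–Ne 632.8 nm excitation; 640–900 nm integral normalized to backscattered laser signal (FN).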

Data set [7] can be described thus: Phototoxicity against rat Sarcoma M1 cells implanted in rat assessed as volume of tumor parenchyma at 2.5 mg/kg, ip administered as single dose on day 11 after inoculation followed by 300 J/cm2 irradiation after 2.5 to 3 hrs measured on day 3 post photodynamic therapy by hematoxylin and eosin staining based assay (reference value: 70 +/- 4%). The data set is classed as functional. In a few lines: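 Rat M1 sarcoma was implanted subcutaneously in the left thigh, with randomisation on day 10. A single 2.5 mg/kg ip dose was given on day 11, then 810 nm laser (0.51 W/cm2, 300 J/cm2, 10 min) after 2.5−3 h. Tumours were sectioned on days 1, 3 and 12 after PDT (controls days 12, 14, 23), five animals per point. Parenchyma and necrotic zone volumes were estimated on hematoxylin and eosin staining.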

Data set [8] is described as follows: Phototoxicity against rat Sarcoma M1 cells implanted in rat assessed as apoptotic index at 2.5 mg/kg, ip administered as single dose on day 11 after inoculation followed by 300 J/cm2 irradiation after 2.5 to 3 hrs measured on day 12 post photodynamic therapy (reference value: 0.37 +/- 0.06%). The data set is classed as functional. In a few lines:
as §2

Each structure is given as a SMILES string. The source made the active and inactive calls. The calls are words filed in the database; no cut-off is given here.

On to `CCCO/N=C(\C)c1c(C)c2cc3nc(c4c5[nH]c(cc6nc(cc1[nH]2)[C@H](C)[C@H]6CC)c(C)c5C(=O)N(OCCC)C4=O)[C@@H](CCC(=O)OC)[C@@H]3C`, for which the inhibition in vivo at 5 mg/kg in data set [1] was 100%. For the same molecule, the inhibition in vivo at 2.5 mg/kg in data set [2] was determined as 100%. Besides, the Flu intensity in data set [3] is on record as 2.2 RU.

For the molecule `CCCO/N=C(\C)c1c(C)c2cc3nc(c4c5[nH]c(cc6nc(cc1[nH]2)[C@@H](C)[C@@H]6CC)c(C)c5C(=O)N(OCCC)C4=O)[C@H](CCC(=O)NCCSSCCNC(=O)CC[C@@H]1c2nc(cc4[nH]c(cc5nc(cc6[nH]c7c2C(=O)N(OCCC)C(=O)c7c6C)[C@H](CC)[C@H]5C)c(/C(C)=N/OCCC)c4C)[C@H]1C)[C@H]3C`, the result in data set [4] was Active. The Activity in data set [5] was 1.78%; in data set [7], 23%; in data set [8], 0.42%. Besides, the Drug uptake entry in data set [6] is recorded as “Active”.
